Measured values from ChEMBL document CHEMBL1641427, “Arylsulfanyl pyrazolones block mutant SOD1-G93A aggregation. Potential application for the treatment of amyotrophic lateral sclerosis” (Bioorg Med Chem, 2011).
In brackets after ≈: the same amount, converted by molar mass.

Columns and labels:
[1] = Inhibition of SOD1 G93A mutant aggregation in rat PC12 cells by cytotoxicity protection assay; format: cell-based; details: PC-12
[2] = (§1) Permeability from apical to basolateral side of human Caco2 cells after 2 hrs; format: ADME, cell-based, Caco-2; details: Caco-2
Method in brief: (§2)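 Caco-2 cells were seeded on collagen-coated inserts and differentiated for 3 weeks, fed every 2 days. The donor side received 50 μM compound in HBSS with 10 mM HEPES and 1.98 g/L glucose, apical at pH 6.5 and basolateral at pH 7.4, for 2 h. Apical 100 μM Lucifer yellow checked monolayer integrity (<1%/2 h). Papp = dQ/dt/(C0·A), and the ratio is Papp(B→A)/Papp(A→B).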

[3] = (§3) Permeability from basolateral to apical side of human Caco2 cells after 2 hrs; format: ADME, cell-based, Caco-2; details: Caco-2; method in brief: as §2
Caco-2 [4] = assay: (§4) Ratio of permeability from basolateral to apical side to apical to basolateral side in human Caco2 cells; format: ADME, cell-based; method in brief: as §2
[5] = Aqueous solubility of the compound; format: physicochemical; details: buffer
Method in brief: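 DMSO stock 3-fold serially diluted at 100× final, then diluted into PBS to 1% DMSO final. Incubated 1 h at room temperature, inspected visually for precipitate and read at 450 nm. Solubility limit is the highest concentration neither cloudy nor above background absorbance (visual only for coloured compounds).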

Caco-2 [6] = assay: as §1; format: ADME, cell-based; details: caco-2, 2 h; method in brief: as §2
Caco-2 [7] = assay: as §3; format: ADME, cell-based; details: caco-2, 2 h; method in brief: as §2
[8] = as §4; format: ADME, cell-based; details: Caco-2; method in brief: as §2
Plasma = assay: Half life of the compound in mouse plasma at 5 uM; format: ADME, cell-free
Method in brief: (§5)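 Samples taken at 15 s and at 10, 20, 40 and 60 min, precipitated with acetonitrile containing haloperidol internal standard, then LC-MS/MS. Plasma/PBS response ratio fitted to a first-order exponential (1/Y weighting); T1/2 = ln2/k. PBS half-life from its own exponential fit.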

[9] = Stability of the compound in PBS assessed as compound remaining after 60 mins; format: physicochemical; details: read-out: Stability; method in brief: as §5
[10] = Half life in human microsome by LC-MS/MS analysis; format: ADME; details: microsomes
[11] = Half life in mouse microsome by LC-MS/MS analysis; format: ADME, microsomes; details: for t1/2: microsomes
[12] = Intrinsic clearance in mouse microsome by LC-MS/MS analysis in presence of NADPH; format: ADME; details: mouse microsomes
[13] = Intrinsic clearance in mouse microsome by LC-MS/MS analysis; format: ADME; details: mouse microsomes
[14] = Drug level in Tg6799 mouse brain measured per gram of tissue at 1 mg/kg, ip after 10 mins by LC-MS/MS analysis; format: ADME, organism-based; parameters: dose 1 mg/kg, route intraperitoneal; details: read-out: Drug uptake
Method in brief: (§6)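 Female Tg6799 mice (B6/SJL background), n=3, given 1 mg/kg i.p. in 60% PBS/40% DMSO (100 μL per 10 g) and killed at 10 min. Plasma collected by centrifugation. Brain PBS-perfused via left ventricle, excised, weighed and homogenized in acetonitrile with internal standard. Analyte measured by LC-MS/MS as ratio to internal standard; plasma in μg/mL, brain in μg/g. Brain/plasma ratio computed after μM conversion assuming brain density 1 g/mL. Mean ± SD.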

[15] = Drug level in Tg6799 mouse plasma at 1 mg/kg, ip after 10 mins by LC-MS/MS analysis; format: ADME, organism-based; parameters: dose 1 mg/kg, route intraperitoneal; details: read-out: Drug uptake; method in brief: as §6
[16] = Ratio of drug level in brain to plasma in Tg6799 mouse at 1 mg/kg, ip after 10 mins by LC-MS/MS analysis; format: ADME, organism-based; parameters: dose 1 mg/kg, route intraperitoneal; method in brief: as §6
[17] = Ratio of AUC of compound to 4-ethylidene-1H-pyrazol-5(4H)-ones in pig brain at 0.50 ug/ml brain extract concentration; format: ADME, tissue-based, Sus scrofa; details: in vivo
Method in brief: (§7)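 Brain standards: analyte added to pig brain pieces (300–500 mg) with acetonitrile and internal standard at final 0.05, 0.10, 0.5 and 1.0 μg/mL (1 mL total). Homogenized, then 20 μL aliquot run by LC-MS/MS. Analyte/internal standard response taken. Triplicate.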

[18] = Ratio of AUC of compound to 4-ethylidene-1H-pyrazol-5(4H)-ones in pig brain at 1 ug/ml brain extract concentration; format: ADME, tissue-based, Sus scrofa; details: in vivo; method in brief: as §7
Mus musculus [19] = assay: Plasma area ratio in Tg6799 mouse at 1 mg/kg, ip after 10 mins by LC-MS/MS analysis; format: ADME, organism-based; parameters: dose 1 mg/kg, route intraperitoneal; details: in vivo; method in brief: as §6
Mus musculus [20] = assay: Brain area ratio in Tg6799 mouse at 1 mg/kg, ip after 10 mins by LC-MS/MS analysis; format: ADME, organism-based; parameters: dose 1 mg/kg, route intraperitoneal; details: in vivo; method in brief: as §6
Brain = assay: Effect of compound on Tg6799 mouse brain weight at 1 mg/kg, ip after 10 mins; format: ADME, organism-based; parameters: dose 1 mg/kg, route intraperitoneal; details: in vivo
[21] = Ratio of AUC of compound to 4-ethylidene-1H-pyrazol-5(4H)-ones in pig brain at 0.10 ug/ml brain extract concentration; format: ADME, tissue-based, Sus scrofa; details: in vivo; method in brief: as §7
[22] = Ratio of AUC of compound to 4-ethylidene-1H-pyrazol-5(4H)-ones in pig brain at 0.05 ug/ml brain extract concentration; format: ADME, tissue-based, Sus scrofa; details: in vivo; method in brief: as §7
Plasma (Homo sapiens) [23] = assay: Ratio of AUC of compound to 4-ethylidene-1H-pyrazol-5(4H)-ones in human serum at 0.50 ug/ml plasma concentration
Plasma (Homo sapiens) [24] = assay: Ratio of AUC of compound to 4-ethylidene-1H-pyrazol-5(4H)-ones in human serum at 0.05 ug/ml plasma concentration
Plasma (Homo sapiens) [25] = assay: Ratio of AUC of compound to 4-ethylidene-1H-pyrazol-5(4H)-ones in human serum at 0.10 ug/ml plasma concentration
Plasma (Homo sapiens) [26] = assay: Ratio of AUC of compound to 4-ethylidene-1H-pyrazol-5(4H)-ones in human serum at 0.01 ug/ml plasma concentration

SMILES | EC50 [1] [µM] | further results
O=c1cc(CSc2ccc(Cl)c(Cl)c2)[nH][nH]1 | 1.89 | 
O=c1cc(CSc2ccc(Cl)cc2)[nH]n1-c1ccccc1 | 3.46 | 
O=c1cc(CSc2cc(Cl)cc(Cl)c2)[nH][nH]1 | 0.17 | 
O=c1cc(CSc2ccc(Cl)cc2)[nH][nH]1 | 1.93 | 
O=c1cc(CSc2ccc(-c3ccccc3)cc2)[nH][nH]1 | 4.06 | 
Cc1ccc(SCC2=NN(c3ccccc3)C(=O)/C2=C\C2=NCN=C2c2ccccc2)cc1 | 10 | 
O=c1cc(CSc2ccc(Br)cc2)[nH][nH]1 | 1.8 | 
O=c1cc(CSc2ccccc2Cl)[nH][nH]1 | 3.05 | 
O=c1cc(CSc2nnnn2-c2ccccc2)[nH]n1-c1ccccc1 | 6.6 | 
CNC(=C[N+](=O)[O-])NCCSCc1ccc(CN(C)C)o1 [RANITIDINE] |  | Papp A→B at 2 h [2]: 0.6 ×10⁻⁶ cm/s; Papp B→A at 2 h [3]: 0.6 ×10⁻⁶ cm/s; Ratio (Caco-2 [4]): 1
Cc1ccc(SCc2cc(=O)[nH][nH]2)cc1 | 2 | 
CC(C)(C)c1ccc(SCc2cc(=O)[nH][nH]2)cc1 | 2.31 | 
O=c1cc(CSc2c(Cl)cccc2Cl)[nH][nH]1 | 0.95 | 
Cc1ccc(SCC2=NN(c3ccccc3)C(=O)/C2=C\c2ccc(-c3cccc(C(F)(F)F)c3)o2)cc1 | 4.1 | 
O=C1NN=C(CSc2ccccc2)/C1=C/c1ccccc1 | > 32 | 
O=C1ON=C(CSc2ccccc2)/C1=C/c1ccccc1 | 165 | 
O=c1cc(CSc2ccc([N+](=O)[O-])cc2)[nH][nH]1 | 2.4 | 

SMILES | EC50 [1] [µM] | further results
O=c1cc(CSc2ccc(Cl)cc2Cl)[nH][nH]1 | 1.15 | 
Cc1cc(SCc2cc(=O)[nH][nH]2)c(Cl)cc1Cl | 0.55 | solubility [5]: 56 µM (≈ 16.2 µg/mL); Papp (Caco-2 [6]): 4.7 ×10⁻⁶ cm/s; Papp (Caco-2 [7]): 0.46 ×10⁻⁶ cm/s; efflux ratio [8]: 0.1; t1/2 (Plasma): 16 min; remaining at 1 h [9]: 100%; t1/2 [10]: 39 min; t1/2 [11]: 13 min
O=C1/C(=C\c2ccc(-c3cccc(C(F)(F)F)c3)o2)C(CSc2ccccc2)=NN1c1ccccc1 | 35 | 
Cn1[nH]c(CSc2ccc(Cl)cc2)cc1=O | 5.4 | 
Cc1cc(C)nc(-n2[nH]c(CSc3nnc(C)s3)cc2=O)n1 | 6.7 | 
Cc1cc(SCC2=NNC(=O)/C2=C\N(C)C)c(Cl)cc1Cl | 0.9 | CLint scaled [12]: 924 mL/min/kg; CLint scaled [13]: 135 mL/min/kg; half-life ([11]; mouse microsomes): 4 min
Cc1cc(SCc2cc(=O)[nH][nH]2)c(C)cc1Cl | 0.4 | CLint scaled [12]: 242 mL/min/kg; concentration at 10 min [14]: 360 ng/g; concentration at 10 min [15]: 1960 ng/mL; Ratio [16]: 0.19; Ratio AUC [17]: 1.11; Ratio AUC [18]: 2.48; Ratio (Mus musculus [19]): 0; Ratio (Mus musculus [20]): 0; Activity (Brain): 0.399 g; Ratio AUC [21]: 0.268; Ratio AUC [22]: 0.148; CLint scaled [13]: 63 mL/min/kg; t1/2 [11]: 15 min; Ratio AUC (Plasma (Homo sapiens) [23]): 1.58; Ratio AUC (Plasma (Homo sapiens) [24]): 0.304; Ratio AUC (Plasma (Homo sapiens) [25]): 0.637; Ratio AUC (Plasma (Homo sapiens) [26]): 0.068
O=c1cc(CSc2cccc(Cl)c2)[nH][nH]1 | 1.11 | 
O=c1cc(CSc2ccccc2)[nH][nH]1 | 10.1 | 
Cc1ccc(SCc2cc(=O)n(-c3nc(C)cc(C)n3)[nH]2)cc1 | 3.5 | 
O=c1cc(CSc2ccc(F)cc2)[nH][nH]1 | 3.44 | 
COc1ccc(SCc2cc(=O)[nH][nH]2)cc1 | 1.81 | 
Cc1nnc(SCc2cc(=O)[nH][nH]2)s1 | 16 | 
Cc1cc(SCC2=NNC(=O)/C2=C\N(C)C)c(C)cc1Cl | 5.3 | 
CC(=O)CC(c1ccccc1)c1c(O)c2ccccc2oc1=O (centres undefined) [WARFARIN] |  | CLint scaled [13]: 6 mL/min/kg
Cc1nnc(SCc2cc(=O)n(-c3nc4ccccc4s3)[nH]2)s1 | 44 | 
O=c1cc(CSc2ccccn2)[nH][nH]1 | 46 | 
